# Assay results reported in ChEMBL document CHEMBL1629686, “Substrate selectivity and a novel role in inhibitor discrimination by residue 237 in the KPC-2 beta-lactamase” (Antimicrob Agents Chemother, 2010).
# Key:
# Klebsiella pneumoniae [1] = experiment: Activity of Klebsiella pneumoniae 1534 beta-lactamase KPC-2 T237S mutant by spectrophotometric analysis
# Method in brief: (§1)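 Purified KPC-2 variant enzymes (periplasmic lysate from E. coli, preparative isoelectric focusing). Hydrolysis followed by diode-array spectrophotometry in 10 mM PBS, pH 7.4, room temperature. Enzyme at 10 nM with substrate in molar excess for pseudo-first-order conditions. Vmax and Km came from a nonlinear least-squares Michaelis-Menten fit.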
# Klebsiella pneumoniae [2] = experiment: Ratio of Kcat/Km for Klebsiella pneumoniae 1534 beta-lactamase KPC-2 T237S mutant by spectrophotometric analysis; method in brief: as §1
# Klebsiella pneumoniae [3] = experiment: Activity of Klebsiella pneumoniae 1534 beta-lactamase KPC-2 T237A mutant by spectrophotometric analysis; method in brief: as §1
# Escherichia coli [4] = experiment: Antimicrobial activity against Escherichia coli DH10B harboring plasmid pBC SK(+) carrying wild type beta-lactamase KPC-2 by agar dilution method in presence of beta-lactamase inhibitor Tazobactam; assay type: functional; conditions: K-12 DH10B
# Method in brief: (§2)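 LB agar dilution MICs by CLSI criteria, inoculated with a Steers replicator. […] Strains were E. coli DH10B with or without pBC SK(+) carrying wild-type blaKPC-2 or a position 237 variant.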
# Escherichia coli [5] = experiment: Antimicrobial activity against Escherichia coli DH10B harboring beta-lactamase KPC-2 T237G mutant by agar dilution method in presence of beta-lactamase inhibitor Tazobactam; assay type: functional; conditions: K-12 DH10B; method in brief: as §2
# Escherichia coli [6] = experiment: Antimicrobial activity against Escherichia coli DH10B harboring beta-lactamase KPC-2 T237W mutant by agar dilution method in presence of beta-lactamase inhibitor Tazobactam; assay type: functional; conditions: K-12 DH10B; method in brief: as §2
# Escherichia coli [7] = experiment: Antimicrobial activity against Escherichia coli DH10B harboring beta-lactamase KPC-2 T237N mutant by agar dilution method in presence of beta-lactamase inhibitor Tazobactam; assay type: functional; conditions: K-12 DH10B; method in brief: as §2
# Escherichia coli [8] = experiment: Antimicrobial activity against Escherichia coli DH10B harboring beta-lactamase KPC-2 T237Q mutant by agar dilution method in presence of beta-lactamase inhibitor Tazobactam; assay type: functional; conditions: K-12 DH10B; method in brief: as §2
# Escherichia coli [9] = experiment: Antimicrobial activity against Escherichia coli DH10B harboring beta-lactamase KPC-2 T237S mutant by agar dilution method in presence of beta-lactamase inhibitor Tazobactam; assay type: functional; conditions: K-12 DH10B; method in brief: as §2
# Escherichia coli [10] = experiment: Antimicrobial activity against Escherichia coli DH10B harboring beta-lactamase KPC-2 T237H mutant by agar dilution method in presence of beta-lactamase inhibitor Tazobactam; assay type: functional; conditions: K-12 DH10B; method in brief: as §2
# Escherichia coli [11] = experiment: Antimicrobial activity against Escherichia coli DH10B harboring beta-lactamase KPC-2 T237R mutant by agar dilution method in presence of beta-lactamase inhibitor Tazobactam; assay type: functional; conditions: K-12 DH10B; method in brief: as §2
# Escherichia coli [12] = experiment: Antimicrobial activity against Escherichia coli DH10B harboring plasmid […] by agar dilution method in presence of beta-lactamase inhibitor Tazobactam; assay type: functional; conditions: K-12 DH10B
# Method in brief: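 LB agar dilution MIC following CLSI criteria, inoculated with a Steers replicator. Tested as piperacillin-tazobactam at a fixed 8:1 ratio.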
# Escherichia coli [13] = experiment: Antimicrobial activity against Escherichia coli DH10B harboring beta-lactamase KPC-2 T237G mutant by agar dilution method in presence of beta-lactamase inhibitor clavulanic acid; assay type: functional; conditions: K-12 DH10B
# Method in brief: (§3)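 LB agar dilution MICs per CLSI criteria, inoculated with a Steers replicator. […] Strains: E. coli DH10B alone, DH10B carrying empty pBC SK(+), or DH10B carrying pBC SK(+)-blaKPC-2 position 237 variants made by site-saturation mutagenesis and confirmed by sequencing. Plasmid selection used 20 mg/liter chloramphenicol.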
# Escherichia coli [14] = experiment: Antimicrobial activity against Escherichia coli DH10B harboring beta-lactamase KPC-2 T237G mutant by agar dilution method in presence of beta-lactamase inhibitor Sulbactam; assay type: functional; conditions: K-12 DH10B
# Method in brief: (§4)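 LB agar dilution MICs by CLSI criteria, applied with a Steers replicator. […] Hosts were E. coli DH10B carrying pBC SK(+) with wild-type blaKPC-2 or a position 237 variant.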
# Escherichia coli [15] = experiment: Antimicrobial activity against Escherichia coli DH10B harboring beta-lactamase KPC-2 T237L mutant by agar dilution method in presence of beta-lactamase inhibitor clavulanic acid; assay type: functional; conditions: K-12 DH10B; method in brief: as §4
# Escherichia coli [16] = experiment: Antimicrobial activity against Escherichia coli DH10B harboring beta-lactamase KPC-2 T237V mutant by agar dilution method in presence of beta-lactamase inhibitor clavulanic acid; assay type: functional; conditions: K-12 DH10B; method in brief: as §4
# Escherichia coli [17] = experiment: Antimicrobial activity against Escherichia coli DH10B harboring beta-lactamase KPC-2 T237W mutant by agar dilution method in presence of beta-lactamase inhibitor clavulanic acid; assay type: functional; conditions: K-12 DH10B; method in brief: as §3
# Escherichia coli [18] = experiment: Antimicrobial activity against Escherichia coli DH10B harboring beta-lactamase KPC-2 T237W mutant by agar dilution method in presence of beta-lactamase inhibitor Sulbactam; assay type: functional; conditions: K-12 DH10B; method in brief: as §4
# Escherichia coli [19] = experiment: Antimicrobial activity against Escherichia coli DH10B harboring beta-lactamase KPC-2 T237C mutant by agar dilution method in presence of beta-lactamase inhibitor clavulanic acid; assay type: functional; conditions: K-12 DH10B; method in brief: as §3
# Escherichia coli [20] = experiment: Antimicrobial activity against Escherichia coli DH10B harboring beta-lactamase KPC-2 T237N mutant by agar dilution method in presence of beta-lactamase inhibitor clavulanic acid; assay type: functional; conditions: K-12 DH10B; method in brief: as §4
# Escherichia coli [21] = experiment: Antimicrobial activity against Escherichia coli DH10B harboring beta-lactamase KPC-2 T237P mutant by agar dilution method in presence of beta-lactamase inhibitor Sulbactam; assay type: functional; conditions: K-12 DH10B; method in brief: as §3
# Escherichia coli [22] = experiment: Antimicrobial activity against Escherichia coli DH10B harboring beta-lactamase KPC-2 T237Q mutant by agar dilution method in presence of beta-lactamase inhibitor clavulanic acid; assay type: functional; conditions: K-12 DH10B; method in brief: as §4
# Escherichia coli [23] = experiment: Antimicrobial activity against Escherichia coli DH10B harboring beta-lactamase KPC-2 T237S mutant by agar dilution method in presence of beta-lactamase inhibitor clavulanic acid; assay type: functional; conditions: K-12 DH10B; method in brief: as §4
# Escherichia coli [24] = experiment: Antimicrobial activity against Escherichia coli DH10B harboring beta-lactamase KPC-2 T237D mutant by agar dilution method in presence of beta-lactamase inhibitor Sulbactam; assay type: functional; conditions: K-12 DH10B; method in brief: as §4
# Escherichia coli [25] = experiment: Antimicrobial activity against Escherichia coli DH10B harboring beta-lactamase KPC-2 T237R mutant by agar dilution method in presence of beta-lactamase inhibitor clavulanic acid; assay type: functional; conditions: K-12 DH10B; method in brief: as §3
# Escherichia coli [26] = experiment: Antimicrobial activity against Escherichia coli DH10B harboring plasmid […] by agar dilution method in presence of beta-lactamase inhibitor Sulbactam; assay type: functional; conditions: K-12 DH10B; method in brief: as §3
# Klebsiella pneumoniae [27] = experiment: microbe, parasite or virus in culture; conditions: 1534
smiles,measurement,setting,value
CCN1CCN(C(=O)N[C@@H](C(=O)N[C@@H]2C(=O)N3[C@@H]2SC(C)(C)[C@@H]3C(=O)O)c2ccccc2)C(=O)C1=O [PIPERACILLIN],Km,Klebsiella pneumoniae [1],6 µM
same,kcat,Klebsiella pneumoniae [1],42 s⁻¹
same,kcat/Km,Klebsiella pneumoniae [2],7e+06 M⁻¹ s⁻¹
same,Km,Klebsiella pneumoniae [3],12 µM
same,kcat,Klebsiella pneumoniae [3],42 s⁻¹
same,MIC,Escherichia coli [4],8 µg/mL
same,MIC,Escherichia coli [5],1 µg/mL
same,MIC,Escherichia coli [6],1 µg/mL
same,MIC,Escherichia coli [7],1 µg/mL
same,MIC,Escherichia coli [8],4 µg/mL
same,MIC,Escherichia coli [9],8 µg/mL
same,MIC,Escherichia coli [10],1 µg/mL
same,MIC,Escherichia coli [11],0.5 µg/mL
same,MIC,Escherichia coli [12],0.5 µg/mL
CC1(C)S[C@@H]2[C@H](NC(=O)[C@H](N)c3ccccc3)C(=O)N2[C@H]1C(=O)O [AMPICILLIN],MIC,Escherichia coli [13],1 µg/mL
same,MIC,Escherichia coli [14],16 µg/mL
same,MIC,Escherichia coli [15],8 µg/mL
same,MIC,Escherichia coli [16],8 µg/mL
same,MIC,Escherichia coli [17],1 µg/mL
same,MIC,Escherichia coli [18],8 µg/mL
same,MIC,Escherichia coli [19],1 µg/mL
same,MIC,Escherichia coli [20],4 µg/mL
same,MIC,Escherichia coli [21],1 µg/mL
same,MIC,Escherichia coli [22],8 µg/mL
same,MIC,Escherichia coli [23],4 µg/mL
same,MIC,Escherichia coli [24],16 µg/mL
same,MIC,Escherichia coli [25],1 µg/mL
same,MIC,Escherichia coli [26],1 µg/mL
same,MIC,Klebsiella pneumoniae [27],512 µg/mL
